Results published in ChEMBL document CHEMBL4152227, “Targeting mitochondria: Esters of rhodamine B with triterpenoids are mitocanic triggers of apoptosis” (Eur J Med Chem, 2018).
pEC50: −log10 of the molar value. Active and inactive are the calls of the source.

What was measured:
[1] = test system: FaDu; assay: Cytotoxicity against human FADU cells after 96 hrs by SRB assay; assay type: functional, cell-based
In short: (§1)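 Sulforhodamine B colorimetric assay after 96 h of treatment. EC50 values in µM are averaged from three independent experiments, each run in triplicate, with a 95% confidence interval. The assay cut-off is 30 µM.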

[2] = test system: A2780; assay: Cytotoxicity against human A2780 cells after 96 hrs by SRB assay; assay type: functional, cell-based; conditions: A2780, 96 h; in short: as §1
[3] = test system: HT-29; assay: Cytotoxicity against human HT-29 cells after 96 hrs by SRB assay; assay type: functional, cell-based; conditions: HT-29, 96 h; in short: as §1
[4] = test system: MCF7; assay: Cytotoxicity against human MCF7 cells after 96 hrs by SRB assay; assay type: functional, cell-based; conditions: MCF7, 96 h; in short: as §1
[5] = test system: NIH3T3; assay: Cytotoxicity against mouse NIH/3T3 cells after 96 hrs by SRB assay; assay type: cell-based; conditions: NIH3T3, 96 h; in short: as §1
[6] = test system: SW-1736; assay: Cytotoxicity against human SW1736 cells after 96 hrs by SRB assay; assay type: functional, cell-based; conditions: SW-1736, 96 h; in short: as §1
[7] = Drug uptake in nucleus of human A2780 cells at 200 nM after 24 hrs by rhodamine 123 staining based fluorescence microscopy; assay type: ADME, subcellular; conditions: a2780, 24 h, 0.2 µM
In short: (§2)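 A2780 ovarian carcinoma cells were incubated 24 h with 200 nM compound, then double-stained with rhodamine 123 (mitochondria, green) and Hoechst 33342 (nuclei). Fluorescence microscopy localized the compound's own red fluorescence by overlay with the rhodamine 123 and Hoechst channels. Bright-field images were also taken.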

[8] = Drug uptake in mitochondria of human A2780 cells at 200 nM after 24 hrs by rhodamine 123 staining based fluorescence microscopy; assay type: ADME; conditions: a2780, 24 h, 0.2 µM; in short: as §2
[9] = test system: A2780; assay: Induction of apoptosis in human A2780 cells assessed as crescent-shaped nuclei at 200 nM after 24 hrs by Hoechst 33342 staining based fluorescence microscopy; assay type: functional, cell-based
[10] = test system: A2780; assay: Induction of apoptosis in human A2780 cells assessed as incipient membrane blebbing at 200 nM after 24 hrs; assay type: functional, cell-based

Row | Structure (SMILES) | pEC50 [1] | pEC50 [2] | pEC50 [3] | pEC50 [4] | pEC50 [5] | pEC50 [6] | Drug uptake [7] | Drug uptake [8] | Activity [9] | Activity [10]
1 | CCN(CC)c1ccc2c(-c3ccccc3C(=O)O[C@H]3CC[C@]4(C)[C@H]5C(=O)C=C6[C@@H]7C[C@@](C)(C(=O)OC)CC[C@]7(C)CC[C@@]6(C)[C@]5(C)CC[C@H]4C3(C)C)c3ccc(=[N+](CC)CC)cc-3oc2c1 | 6.72 | 7.10 | 6.82 | 6.74 | 6.70 | 6.82 |  |  |  | 
2 | CCN(CC)c1ccc2c(-c3ccccc3C(=O)O[C@H]3CC[C@]4(C)[C@H]5CC=C6[C@@H]7CC(C)(C)CC[C@]7(C(=O)OC)CC[C@@]6(C)[C@]5(C)CC[C@H]4C3(C)C)c3ccc(=[N+](CC)CC)cc-3oc2c1 | 5.70 | 5.94 | 5.56 | 5.64 | 5.58 | 5.75 |  |  |  | 
3 | CCN(CC)c1ccc2c(-c3ccccc3C(=O)O[C@H]3CC[C@]4(C)[C@H]5CC=C6[C@@H]7CC(C)(C)CC[C@]7(C(=O)NCc7ccccc7)CC[C@@]6(C)[C@]5(C)CC[C@H]4C3(C)C)c3ccc(=[N+](CC)CC)cc-3oc2c1 | 6.30 | 6.49 | 6.34 | 6.44 | 6.40 | 6.57 |  |  |  | 
4 | CCN(CC)c1ccc2c(-c3ccccc3C(=O)O[C@H]3CC[C@]4(C)[C@H]5C(=O)C=C6[C@@H]7C[C@@](C)(C(=O)NCc8ccccc8)CC[C@]7(C)CC[C@@]6(C)[C@]5(C)CC[C@H]4C3(C)C)c3ccc(=[N+](CC)CC)cc-3oc2c1.[Cl-] | 7.22 | 7.70 | 7.22 | 7.40 | 7.10 | 7.40 | Not Active | Active | Active | Active
5 | C=C(C)[C@@H]1CC[C@]2(C(=O)NCc3ccccc3)CC[C@]3(C)[C@H](CC[C@@H]4[C@@]5(C)CC[C@H](OC(=O)c6ccccc6-c6c7ccc(=[N+](CC)CC)cc-7oc7cc(N(CC)CC)ccc67)C(C)(C)[C@@H]5CC[C@]43C)[C@H]12 | 6.27 | 6.51 | 6.28 | 6.33 | 6.27 | 6.35 |  |  |  | 
6 | CCN(CC)c1ccc2c(-c3ccccc3C(=O)O[C@H]3CC[C@]4(C)[C@H]5CC=C6[C@@H]7CC(C)(C)CC[C@]7(C(=O)OCc7ccccc7)CC[C@@]6(C)[C@]5(C)CC[C@H]4C3(C)C)c3ccc(=[N+](CC)CC)cc-3oc2c1 | 5.04 | 5.47 | 5.05 | 5.03 | 4.95 | 5.04 |  |  |  | 
7 | C=C(C)[C@@H]1CC[C@]2(C(=O)OCc3ccccc3)CC[C@]3(C)[C@H](CC[C@@H]4[C@@]5(C)CC[C@H](OC(=O)c6ccccc6-c6c7ccc(=[N+](CC)CC)cc-7oc7cc(N(CC)CC)ccc67)C(C)(C)[C@@H]5CC[C@]43C)[C@H]12 | 5.12 | 5.47 | 5.27 | 5.30 | 5.09 | 5.19 |  |  |  | 
8 | CCN(CC)c1ccc2c(-c3ccccc3C(=O)O[C@H]3CC[C@]4(C)[C@H]5CC=C6[C@@H]7[C@@H](C)[C@H](C)CC[C@]7(C(=O)OC)CC[C@@]6(C)[C@]5(C)CC[C@H]4C3(C)C)c3ccc(=[N+](CC)CC)cc-3oc2c1 | 5.71 | 5.76 | 5.73 | 5.74 | 5.74 | 5.76 |  |  |  | 
9 | CCN(CC)c1ccc2c(-c3ccccc3C(=O)O[C@H]3CC[C@]4(C)[C@H]5CC=C6[C@@H]7[C@@H](C)[C@H](C)CC[C@]7(C(=O)OCc7ccccc7)CC[C@@]6(C)[C@]5(C)CC[C@H]4C3(C)C)c3ccc(=[N+](CC)CC)cc-3oc2c1 | 4.80 | 5.00 | 4.94 | 4.86 | 4.81 | 4.90 |  |  |  | 
10 | C=C(C)[C@@H]1CC[C@]2(C(=O)OC)CC[C@]3(C)[C@H](CC[C@@H]4[C@@]5(C)CC[C@H](OC(=O)c6ccccc6-c6c7ccc(=[N+](CC)CC)cc-7oc7cc(N(CC)CC)ccc67)C(C)(C)[C@@H]5CC[C@]43C)[C@H]12 | 5.89 | 6.38 | 6.21 | 6.09 | 5.75 | 6.13 |  |  |  | 
11 | CCN(CC)c1ccc2c(-c3ccccc3C(=O)O[C@H]3CC[C@]4(C)[C@H]5C(=O)C=C6[C@@H]7C[C@@](C)(C(=O)OCc8ccccc8)CC[C@]7(C)CC[C@@]6(C)[C@]5(C)CC[C@H]4C3(C)C)c3ccc(=[N+](CC)CC)cc-3oc2c1 | 5.81 | 6.05 | 5.85 | 5.83 | 5.89 | 5.95 |  |  |  | 
12 | CCN(CC)c1ccc2c(-c3ccccc3C(=O)O[C@H]3CC[C@]4(C)[C@H]5CC=C6[C@@H]7[C@@H](C)[C@H](C)CC[C@]7(C(=O)NCc7ccccc7)CC[C@@]6(C)[C@]5(C)CC[C@H]4C3(C)C)c3ccc(=[N+](CC)CC)cc-3oc2c1 | 6.36 | 6.47 | 6.35 | 6.52 | 6.43 | 6.62 |  |  |  | 
